Values after ≈ are worked out from the molar mass of the structure shown. Active and inactive are the calls of the source. The rule behind the calls is not given here.
Legend:
Klebsiella pneumoniae = experiment: Antibacterial activity against Klebsiella pneumoniae ATCC 700603 incubated for 16 to 20 hrs by microdilution method; format: functional
Summary of the method: (§1)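 CLSI broth microdilution. 2-fold serial dilutions were made in cation-adjusted Mueller–Hinton broth, with 5% lysed horse blood added for Streptococcus strains, in triplicate. Inoculum 5×10^5 CFU/mL. Plates incubated 36 °C for 16–20 h. MIC taken as the lowest concentration visibly inhibiting growth.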

[1] = AUC (0 to infinity) in ICR mouse peritonitis model infected with methicillin resistant Staphylococcus aureus ATCC 27660 at 10 mg/kg, po administered as single dose through gavage by UPLC analysis; format: ADME, organism-based; set-up: dose 10 mg/kg, route oral, time infinity; settings: ICR, in vivo
Summary of the method: (§2)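 Female ICR mice, single 10 mg/kg oral gavage in 25% DMSO/55% propylene glycol/20% PBS (2.5 mg/mL); n = 3 per time point; terminal blood 0.5–30 h; plasma protein-precipitated with acetonitrile containing internal standard, quantified by UPLC-UV or MRM against mouse-plasma calibration curve (0–50 μg/mL).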

[2] = Hemolytic activity against human RBC at 64 ug/ml relative to control; format: ADME, cell-based, Erythrocyte; settings: red blood cells, read-out: Activity
Summary of the method: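 Hemolysis was measured at a fixed 64 μg/mL on a 10% red-cell suspension from heparinized human blood. Triton-X served as the positive control, and results are given as percent hemolysis.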

Staphylococcus aureus [3] = experiment: […] activity against multidrug resistant Staphylococcus aureus ATCC 27660; format: functional; settings: read-out: MBC99.9
Enterococcus faecalis [4] = experiment: Antibacterial activity against methicillin-susceptible Enterococcus faecalis ATCC 29212 incubated for 16 to 20 hrs by microdilution method; format: functional; summary of the method: as §1
Staphylococcus aureus [5] = experiment: Antibacterial activity against mecA-positive multidrug resistant Staphylococcus aureus COL NRS100 incubated for 16 to 20 hrs by microdilution method; format: functional
[6] = AUC (0 to last) in ICR mouse peritonitis model infected with methicillin resistant Staphylococcus aureus ATCC 27660 at 10 mg/kg, po administered as single dose through gavage measured after 30 hrs by UPLC analysis; format: ADME, organism-based; set-up: dose 10 mg/kg, time 0 - last, route oral; settings: ICR, in vivo; summary of the method: as §2
Acinetobacter baumannii = experiment: Antibacterial activity against Acinetobacter baumannii ATCC 17961 incubated for 16 to 20 hrs by microdilution method; format: functional; summary of the method: as §1
HepG2 = experiment: Cytotoxicity against human HepG2 cells incubated for 16 hrs by XTT assay; format: cell-based; settings: HepG2, 16 h
Summary of the method: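 HepG2 cells were tested with an XTT viability read-out, in triplicate. IC50 was obtained by nonlinear regression.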

[7] = Protein binding in human plasma at 10 uM after 6 hrs by UPLC based equillibrium dialysis method; format: ADME, cell-free; settings: read-out: PPB (converted)
Staphylococcus aureus [8] = experiment: Antibacterial activity against vancomycin/methicillin-resistant Staphylococcus aureus VRS2 clinical isolate incubated for 16 to 20 hrs by microdilution method; format: functional
Staphylococcus aureus [9] = experiment: […] activity against methicillin-resistant Staphylococcus aureus NRS70; format: functional; settings: read-out: MBC99.9
[10] = Terminal half life in ICR mouse peritonitis model infected with methicillin resistant Staphylococcus aureus ATCC 27660 at 10 mg/kg, po administered as single dose through gavage by UPLC analysis; format: ADME, organism-based; settings: ICR, in vivo, read-out: beta t1/2; summary of the method: as §2
Staphylococcus aureus [11] = experiment: Antibacterial activity against methicillin-resistant Staphylococcus aureus NRS70 in ICR mouse neutropenic thigh infection model assessed as reduction in bacterial load at 20 mg/kg, sc tid administered every 8 hrs starting from 1 hr post infection and measured 7 hrs post last dose; format: functional, organism-based
Summary of the method: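 Female ICR mice (n = 8 per group) made neutropenic with ip cyclophosphamide 200 mg/kg at 4 days and 1 day pre-infection; 100 μL NRS70 (~1×10^6 CFU/mL in brain–heart infusion) injected im into right thigh; sc doses at 1, 9, 17 h; thighs harvested at 24 h, homogenized, plated in triplicate on LB agar; log10 CFU/g.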

Enterococcus faecium = experiment: Antibacterial activity against Enterococcus faecium NCTC 7171 incubated for 16 to 20 hrs by microdilution method; format: functional; summary of the method: as §1
Streptococcus pyogenes = experiment: Antibacterial activity against Streptococcus pyogenes ATCC 49399 incubated for 16 to 20 hrs by microdilution method; format: functional; summary of the method: as §1
[12] = Volume of distribution in ICR mouse peritonitis model infected with methicillin resistant Staphylococcus aureus ATCC 27660 at 10 mg/kg, iv administered as single dose measured up to 24 hrs by UPLC analysis; format: ADME, organism-based; settings: ICR, in vivo
[13] = tested on: Staphylococcus haemolyticus; experiment: Antibacterial activity against Staphylococcus haemolyticus ATCC 29970 incubated for 16 to 20 hrs by microdilution method; format: functional
[14] = Plasma concentration in ICR mouse neutropenic thigh model of methicillin-resistant Staphylococcus aureus NRS70 infection at 20 mg/kg, sc tid administered every 8 hrs starting from 1 hr post infection and measured 7 hrs post last dose by UPLC analysis; format: ADME, organism-based
Summary of the method: (§3)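 Neutropenic thigh model (cyclophosphamide 200 mg/kg ip, NRS70 im), sc doses at 1, 9 and 17 h; at 24 h cardiac blood and uninfected thigh taken (n = 8 per group); thigh homogenate supernatant and plasma acetonitrile-quenched with internal standard, analysed by UPLC with MRM detection.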

[15] = Clearance in ICR mouse peritonitis model infected with methicillin resistant Staphylococcus aureus ATCC 27660 at 10 mg/kg, iv administered as single dose measured up to 8 hrs by UPLC analysis; format: ADME, organism-based; settings: in vivo
Summary of the method: (§4)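 Fast PK: female ICR mice (n = 2 per time point) given single tail-vein iv injection at 5, 10 or 20 mg/kg in 25% DMSO/65% propylene glycol/10% water (2.5, 5 or 10 mg/mL); terminal cardiac blood at 5 min, 40 min, 2, 4, 8 h; plasma analysed by UPLC with internal standard calibration.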

[16] = AUC (0 to last) in ICR mouse peritonitis model infected with methicillin resistant Staphylococcus aureus ATCC 27660 at 10 mg/kg, iv administered as single dose measured up to 8 hrs by UPLC analysis; format: ADME, organism-based; set-up: dose 10 mg/kg, time 0 - last, route intravenous; settings: ICR, in vivo; summary of the method: as §4
Enterococcus faecalis [17] = experiment: Antibacterial activity against vancomycin-resistant Enterococcus faecalis 99 clinical isolate incubated for 16 to 20 hrs by microdilution method; format: functional
Staphylococcus aureus [18] = experiment: Antibacterial activity against mecA-positive multidrug resistant Staphylococcus aureus NRS120 incubated for 16 to 20 hrs by microdilution method; format: functional
[19] = tested on: Staphylococcus epidermidis; experiment: Antibacterial activity against Staphylococcus epidermidis ATCC 35547 incubated for 16 to 20 hrs by microdilution method; format: functional; summary of the method: as §1
Mus musculus = experiment: Tmax in ICR mouse peritonitis model infected with methicillin resistant Staphylococcus aureus ATCC 27660 at 10 mg/kg, po administered as single dose through gavage by UPLC analysis; format: ADME, organism-based; settings: in vivo; summary of the method: as §2
Staphylococcus aureus [20] = experiment: Antibacterial activity against methicillin resistant Staphylococcus aureus ATCC 27660 infected in iv dosed ICR mouse model of peritonitis assessed as mouse survival administered at 30 mins and 4.5 hrs post infection measured for 48 hrs; format: functional; settings: ATCC 27660, iv
Klebsiella aerogenes = experiment: Antibacterial activity against Enterobacter aerogenes ATCC 35029 incubated for 16 to 20 hrs by microdilution method; format: functional; summary of the method: as §1
Bacillus licheniformis = experiment: Antibacterial activity against Bacillus licheniformis ATCC 12759 incubated for 16 to 20 hrs by microdilution method; format: functional; summary of the method: as §1
Staphylococcus aureus [21] = experiment: Antibacterial activity against vancomycin/methicillin-resistant Staphylococcus aureus VRS1 clinical isolate incubated for 16 to 20 hrs by microdilution method; format: functional
Escherichia coli = experiment: Antibacterial activity against Escherichia coli ATCC 25922 incubated for 16 to 20 hrs by microdilution method; format: functional; summary of the method: as §1
[22] = Cmax in ICR mouse peritonitis model infected with methicillin resistant Staphylococcus aureus ATCC 27660 at 10 mg/kg, po administered as single dose through gavage measured at 1 hr post dose by UPLC analysis; format: ADME, organism-based; set-up: dose 10 mg/kg, route oral; settings: in vivo
[23] = Drug level in uninfected thighs of ICR mouse neutropenic thigh model of methicillin-resistant Staphylococcus aureus NRS70 infection at 20 mg/kg, sc tid administered every 8 hrs starting from 1 hr post infection and measured 7 hrs post last dose by UPLC analysis; format: ADME, organism-based; settings: read-out: Drug uptake; summary of the method: as §3
Staphylococcus aureus [24] = experiment: Antibacterial activity against mecA-positive multidrug resistant Staphylococcus aureus NRS119 incubated for 16 to 20 hrs by microdilution method; format: functional
Streptococcus oralis = experiment: Antibacterial activity against Streptococcus oralis ATCC 9811 incubated for 16 to 20 hrs by microdilution method; format: functional; summary of the method: as §1
[25] = Terminal half life in ICR mouse peritonitis model infected with methicillin resistant Staphylococcus aureus ATCC 27660 at 10 mg/kg, iv administered as single dose by UPLC analysis; format: ADME, organism-based; settings: ICR, in vivo, read-out: beta t1/2
Pseudomonas aeruginosa = experiment: Antibacterial activity against Pseudomonas aeruginosa […] incubated for 16 to 20 hrs by microdilution method; format: functional; summary of the method: as §1
Bacillus cereus = experiment: Antibacterial activity against Bacillus cereus ATCC 13061 incubated for 16 to 20 hrs by microdilution method; format: functional; summary of the method: as §1
[26] = AUC (0 to infinity) in ICR mouse peritonitis model infected with methicillin resistant Staphylococcus aureus ATCC 27660 at 10 mg/kg, iv administered as single dose by UPLC analysis; format: ADME, organism-based; set-up: dose 10 mg/kg, time infinity, route intravenous; settings: ICR, in vivo
[27] = Oral bioavailability in ICR mouse peritonitis model infected with methicillin resistant Staphylococcus aureus ATCC 27660 at 10 mg/kg administered as single dose through gavage by UPLC analysis; format: ADME, organism-based; settings: ICR, in vivo; summary of the method: as §2

For `N#Cc1ccc(/C=C/c2nc3ccccc3c(=O)n2-c2cccc(C(=O)O)c2)cc1`, the MIC (Klebsiella pneumoniae) was ≥ 16 µg/mL, the AUC(0-inf) [1] was 12300 ng·h/mL and the hemolysis at 64 ug/ml [2] was < 1%. The MBC (Staphylococcus aureus [3]) was 64 µg/mL (≈ 163 µM), the MIC (Enterococcus faecalis [4]) was > 128 µg/mL and the MIC (Staphylococcus aureus [5]) was 16 µg/mL (≈ 40.7 µM). The AUC(0-t) at 30 h [6] was 6800 ng·h/mL, the MIC (Acinetobacter baumannii) was ≥ 16 µg/mL and the IC50 (HepG2) was 62.9 µg/mL (≈ 160 µM). The fraction unbound at 6 h, 10 µM [7] was 0.035, the MIC (Staphylococcus aureus [8]) was 2 µg/mL (≈ 5.08 µM) and the MBC (Staphylococcus aureus [9]) was 32 µg/mL (≈ 81.3 µM). The half-life [10] was > 20 h, the Activity (Staphylococcus aureus [11]) was “inactive” and the MIC (Enterococcus faecium) was > 128 µg/mL. The MIC (Streptococcus pyogenes) was > 128 µg/mL, the Vd [12] was 0.3 L/kg and the MIC [13] was 1 µg/mL (≈ 2.54 µM). The concentration at 7 h [14] was 1130 ng/mL, the clearance [15] was 6.9 mL/min/kg and the AUC(0-t) at 8 h [16] was 19700 ng·h/mL. The MIC (Enterococcus faecalis [17]) was > 128 µg/mL, the MIC (Staphylococcus aureus [18]) was 8 µg/mL (≈ 20.3 µM) and the MIC [19] was 1 µg/mL (≈ 2.54 µM). For the same compound, the Tmax (Mus musculus) was 1 h, the ED50 (Staphylococcus aureus [20]) was 9.4 mg/kg and the MIC (Klebsiella aerogenes) was ≥ 16 µg/mL. The MIC (Bacillus licheniformis) was > 128 µg/mL, the MIC (Staphylococcus aureus [21]) was 16 µg/mL (≈ 40.7 µM) and the MIC (Escherichia coli) was ≥ 16 µg/mL. For the same compound, the Cmax [22] was 1300 ng/mL, the concentration at 7 h [23] was 24 ng/mL and the MIC (Staphylococcus aureus [24]) was 8 µg/mL (≈ 20.3 µM). For the same compound, the MIC (Streptococcus oralis) was > 128 µg/mL, the half-life [25] was ≥ 20 h and the MIC (Pseudomonas aeruginosa) was ≥ 16 µg/mL. The MIC (Bacillus cereus) was > 128 µg/mL, the AUC(0-inf) [26] was 24300 ng·h/mL and the bioavailability [27] was 50%.

Reference: ChEMBL document CHEMBL3817745, “Structure-Activity Relationship for the 4(3H)-Quinazolinone Antibacterials” (J Med Chem, 2016)
